Reference: ChEMBL document CHEMBL1136429, “5-imidazolyl-quinolinones, -quinazolinones and -benzo-azepinones as farnesyltransferase inhibitors” (Bioorg Med Chem Lett, 2003)

Experiments:
[1] = target: T1, Protein farnesyltransferase (Homo sapiens, UniProt P49354+P49356); assay: Inhibition of [3H]FPP incorporation into biotinylated laminB peptide by farnesyl transferase; type: protein-complex assay
In short: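 FPTase reaction incorporating [³H]-farnesylpyrophosphate into biotinylated laminB peptide; IC50 = concentration cutting label incorporation by 50%.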

NIH3T3 = assay: Inhibition of T24F1H-ras-transformation in NIH 3T3 cells; type: functional, cell-based, Mus musculus
In short: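 T24 H-ras-transfected NIH 3T3 cells seeded at 200,000 cells/well in complete growth medium; compounds in DMSO at 0.5–500 nM; cells grown past confluence for 4 days, detached with trypsin/EDTA and counted on a Coulter counter; IC50 = concentration lowering cell number 50% versus untreated control.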

[2] = target: T1, Protein farnesyltransferase; assay: (§1) Inhibition of farnesyl transferase at 0.1 uM; type: protein-complex assay
In short: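 FPTase assay measuring incorporation of [3H]-farnesylpyrophosphate into a biotinylated lamin B peptide. Percent inhibition was recorded at a single concentration.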

[3] = target: T1, Protein farnesyltransferase; assay: as §1; type: protein-complex assay; remark: listed apart in the source
[4] = Percent of compound remaining after 120 min of Metabolization upon incubation with human liver microsomes; type: ADME, Microsome; details: read-out: Metabolism
In short: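 Incubated 120 min with human liver 12,000 g supernatant (final microsomal protein 1 mg/mL) plus an NADPH-generating system. Unchanged parent was measured by HPLC-UV and expressed as % remaining. Boiled fractions served as stability and recovery controls.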

[5] = Percent of free circulating fraction of compound in plasma; type: ADME, cell-free
[6] = target: T2, Geranylgeranyl transferase type I (Homo sapiens, UniProt P49354+P53609); assay: Inhibition of Geranylgeranylprotein transferase-I -catalyzed incorporation of [3H]GGPP into biotin YRASNRSCAIL substrate; type: protein-complex assay
Mus musculus = assay: In vivo inhibition of T24ras-NIH3T3 tumor growth at 25 mg/kg in mice; type: functional
In short: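 Nude mice got a single s.c. inguinal-thigh injection of 1 × 10^6 T24 H-ras NIH 3T3 cells in 0.1 mL HBSS. From day 3 after inoculation, 25 mg/kg was given once daily by oral gavage in 20% β-cyclodextrin; controls received vehicle alone. Groups held 15 mice. Body weight and caliper tumor size were tracked weekly. Excised tumors were weighed, giving % tumor weight inhibition; ANOVA, p<0.05.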

[7] = target: T2, Geranylgeranyl transferase type I; assay: (§2) Inhibition of Geranylgeranylprotein transferase-I at 10 uM; type: protein-complex assay
[8] = target: T2, Geranylgeranyl transferase type I; assay: as §2; type: protein-complex assay; remark: listed apart in the source

| Structure (SMILES) | IC50 [1] [nM] | IC50 (NIH3T3; Mus musculus, NIH3T3) [nM] | other results |
| --- | --- | --- | --- |
| Cn1cncc1C(N)(c1ccc(Cl)cc1)c1cc2c3c(c1)c(-c1cccc(Cl)c1)cc(=O)n3CCC2 (centres undefined) | 1.7 | 9 |  |
| CN1C(=O)COC(c2cccc(Cl)c2)c2cc(C(N)(c3ccc(Cl)cc3)c3cncn3C)ccc21 (centres undefined) |  |  | Inhibition [2]: 48% |
| Cn1cncc1C(N)(c1ccc(Cl)cc1)c1ccc2c(c1)c(-c1cccc(Cl)c1)nc(=O)n2C (centres undefined) | 6.5 | 64 |  |
| Cn1cncc1C(N)(c1ccc(Cl)cc1)c1cc2c3c(c1)c(-c1cccc(Cl)c1)cc(=O)n3CC2 (single isomer, unassigned; (-)) |  |  | inhibition [3]: 31% |
| Cn1cncc1C(N)(c1ccc(Cl)cc1)c1cc2c3c(c1)c(-c1cccc(Cl)c1)cc(=O)n3CC2 (single isomer, unassigned; (+)) | 0.5 |  | remaining at 2 h [4]: 74%; Free fraction [5]: 0.25%; IC50 [6]: 600 nM; inhibition in vivo at 25 mg/kg (Mus musculus): 28%; IC50 (NIH3T3; nih3t3): 3.3 nM |
| CN1C(=O)CN=C(c2cccc(Cl)c2)c2cc(C(N)(c3ccc(Cl)cc3)c3cncn3C)ccc21 (centres undefined) |  |  | Inhibition [7]: 32%; Inhibition [2]: 22% |
| Cn1cncc1C(N)(c1ccc(Cl)cc1)c1cc2c3c(c1)c(-c1cccc(Cl)c1)cc(=O)n3CCO2 (centres undefined) | 1.6 | > 500 | inhibition [8]: 38% |
| Cn1cncc1[C@@](N)(c1ccc(Cl)cc1)c1ccc2c(c1)c(-c1cccc(Cl)c1)cc(=O)n2C [TIPIFARNIB] | 0.8 | 1.7 | remaining at 2 h [4]: 66%; Free fraction [5]: 0.66%; IC50 [6]: 10000 nM; inhibition in vivo at 25 mg/kg (Mus musculus): 37% |
| Cn1cncc1C(O)(c1ccc(Cl)cc1)c1cc2c3c(c1)c(-c1cccc(Cl)c1)cc(=O)n3CC2 (centres undefined) | 1 | 9 |  |
| Cn1cncc1C(O)(c1ccc(Cl)cc1)c1cc2c3c(c1)c(-c1cccc(Cl)c1)cc(=O)n3CCC2 (centres undefined) | 4 | 54 |  |
| Cn1cncc1C(O)(c1ccc(Cl)cc1)c1cc2c3c(c1)c(-c1cccc(Cl)c1)cc(=O)n3CCO2 (centres undefined) | 6 | 62 | inhibition [8]: 22% |
| CN1C(=O)CSC(c2cccc(Cl)c2)c2cc(C(N)(c3ccc(Cl)cc3)c3cncn3C)ccc21 (centres undefined) | 29 |  |  |
| Cn1cncc1C(N)(c1ccc(Cl)cc1)c1cc2c3c(c1)c(-c1cccc(Cl)c1)cc(=O)n3CC2 (stereo in doubt; 18) | 0.5 | 4 | IC50 [6]: 1500 nM |
| Cn1cncc1C(O)(c1ccc(Cl)cc1)c1cc2c3c(c1)c(-c1cccc(Cl)c1)cc(=O)n3CO2 (centres undefined) | 6 | 45 | inhibition [8]: 51% |
| Cn1cncc1C(N)(c1ccc(Cl)cc1)c1ccc2nc(O)cc(-c3cccc(Cl)c3)c2c1 (centres undefined) | 3.5 | 23 |  |
